Test results published in ChEMBL document CHEMBL1143103, “2-Hydroxyphenacyl azoles and related azolium derivatives as antifungal agents” (Bioorg Med Chem Lett, 2008).
In brackets after ≈: the same amount, converted by molar mass.

Key:
[1] = test system: Candida albicans; experiment: Antifungal activity against Candida albicans PTCC 5027 after 24 to 48 hrs by agar dilution method; type: functional
How it was run: (§1)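 Agar dilution on Sabouraud Dextrose Agar. Plates prepared in triplicate and incubated at 30 °C: yeasts about 24–48 h, moulds about 72 h, dermatophytes about 168 h. MIC taken as the lowest concentration with no growth, in µg/mL. Footnote states duplicate determinations.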

[2] = test system: Saccharomyces cerevisiae; experiment: Antifungal activity against Saccharomyces cerevisiae PTCC 5177 after 24 to 48 hrs by agar dilution method; type: functional; how it was run: as §1
[3] = test system: Aspergillus niger; experiment: Antifungal activity against Aspergillus niger PTCC 5012 after 72 hrs by agar dilution method; type: functional; how it was run: as §1
[4] = test system: Microsporum; experiment: Antifungal activity against Microsporum gypseum PTCC 5070 after 168 hrs by agar dilution method; type: functional; how it was run: as §1
[5] = Cytotoxicity against mouse NIH/3T3 cells after 72 hrs by MTT colorimetric assay; type: cell-based; settings: NIH3T3, 72 h
How it was run: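 NIH/3T3 cells in exponential growth were trypsinized and seeded at 5 × 10^4 cells/mL in complete medium. Serial dilutions were added, each in triplicate, with untreated cells as the viability control. After 72 h incubation, MTT (5 mg/mL solution) was added for 1 h. Medium was replaced with DMSO and absorbance read at 492 nm. IC50 was taken from dose-response curves against control; mean ± SD of triplicates.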

Structure (SMILES)	MIC [1]	MIC [2]	MIC [3]	MIC [4]	IC50 [5]
N[n+]1cnn(CC(=O)c2ccc(Cl)cc2O)c1.[Br-]	4 µg/mL	0.25 µg/mL	32 µg/mL	16 µg/mL	370 µg/mL
OC(Cn1cncn1)(Cn1cncn1)c1ccc(F)cc1F [FLUCONAZOLE]	8 µg/mL (≈ 26.1 µM)	32 µg/mL (≈ 104 µM)	32 µg/mL (≈ 104 µM)	32 µg/mL (≈ 104 µM)	387 µg/mL (≈ 1260 µM)
O=C(Cn1c[n+](CC(=O)c2ccccc2O)cn1)c1ccccc1O.[Br-]	16 µg/mL	1 µg/mL	32 µg/mL	16 µg/mL	47 µg/mL
COc1ccc(C(=O)Cn2cncn2)c(O)c1	8 µg/mL (≈ 34.3 µM)	8 µg/mL (≈ 34.3 µM)	32 µg/mL (≈ 137 µM)	16 µg/mL (≈ 68.6 µM)	222 µg/mL (≈ 952 µM)
O=C(Cn1cnnc1)c1ccc(Cl)cc1O	16 µg/mL (≈ 67.3 µM)	16 µg/mL (≈ 67.3 µM)	32 µg/mL (≈ 135 µM)	64 µg/mL (≈ 269 µM)	
O=C(Cn1c[n+](CC(=O)c2ccc(Cl)cc2O)cn1)c1ccc(Cl)cc1O.[Br-]	32 µg/mL	8 µg/mL	64 µg/mL	32 µg/mL	
O=C(Cn1cncn1)c1ccc(Cl)cc1O	32 µg/mL (≈ 135 µM)	64 µg/mL (≈ 269 µM)	16 µg/mL (≈ 67.3 µM)	16 µg/mL (≈ 67.3 µM)	
O/N=C(\Cn1ccnc1)c1ccccc1O	32 µg/mL (≈ 147 µM)	32 µg/mL (≈ 147 µM)	64 µg/mL (≈ 295 µM)	64 µg/mL (≈ 295 µM)	
COc1ccc(C(=O)Cn2c[n+](CC(=O)c3ccc(OC)cc3O)cn2)c(O)c1.[Br-]	8 µg/mL	4 µg/mL	16 µg/mL	16 µg/mL	98 µg/mL
O=C(Cn1cnnc1)c1ccccc1O	32 µg/mL (≈ 157 µM)	16 µg/mL (≈ 78.7 µM)	16 µg/mL (≈ 78.7 µM)	16 µg/mL (≈ 78.7 µM)	
O=C(Cn1cncn1)c1ccccc1O	64 µg/mL (≈ 315 µM)	64 µg/mL (≈ 315 µM)	32 µg/mL (≈ 157 µM)	64 µg/mL (≈ 315 µM)	
Clc1ccc(COC(Cn2ccnc2)c2ccc(Cl)cc2Cl)c(Cl)c1 (stereo not given) [MICONAZOLE]	1 µg/mL (≈ 2.4 µM)	1 µg/mL (≈ 2.4 µM)	2 µg/mL (≈ 4.81 µM)	8 µg/mL (≈ 19.2 µM)	
COc1ccc(C(=O)Cn2c[n+](N)cn2)c(O)c1.[Br-]	2 µg/mL	4 µg/mL	16 µg/mL	8 µg/mL	254 µg/mL
COc1ccc(C(=O)Cn2ccnc2)c(O)c1	8 µg/mL (≈ 34.4 µM)	0.25 µg/mL (≈ 1.08 µM)	16 µg/mL (≈ 68.9 µM)	8 µg/mL (≈ 34.4 µM)	221 µg/mL (≈ 952 µM)
O=C(Cn1ccnc1)c1ccccc1O	64 µg/mL (≈ 316 µM)	64 µg/mL (≈ 316 µM)	64 µg/mL (≈ 316 µM)	64 µg/mL (≈ 316 µM)	
O=C(Cn1ccnc1)c1ccc(Cl)cc1O	64 µg/mL (≈ 270 µM)	0.25 µg/mL (≈ 1.06 µM)	64 µg/mL (≈ 270 µM)	32 µg/mL (≈ 135 µM)	
N[n+]1cnn(CC(=O)c2ccccc2O)c1.[Br-]	64 µg/mL	32 µg/mL	32 µg/mL	32 µg/mL	
